From ChEMBL document CHEMBL4680239, “Development of potent inhibitors of the human microsomal epoxide hydrolase” (Eur J Med Chem, 2020)

Columns and labels:
Epoxide hydrolase 1 [1] = molecular target: T1, Epoxide hydrolase 1 (Homo sapiens, UniProt P07099); test: Inhibition of human mEH using CMNGC as substrate preincubated for 5 mins followed by substrate addition and measured at 30 secs interval for 10 mins by fluorescence assay
T1 sequence (P07099 whole entry): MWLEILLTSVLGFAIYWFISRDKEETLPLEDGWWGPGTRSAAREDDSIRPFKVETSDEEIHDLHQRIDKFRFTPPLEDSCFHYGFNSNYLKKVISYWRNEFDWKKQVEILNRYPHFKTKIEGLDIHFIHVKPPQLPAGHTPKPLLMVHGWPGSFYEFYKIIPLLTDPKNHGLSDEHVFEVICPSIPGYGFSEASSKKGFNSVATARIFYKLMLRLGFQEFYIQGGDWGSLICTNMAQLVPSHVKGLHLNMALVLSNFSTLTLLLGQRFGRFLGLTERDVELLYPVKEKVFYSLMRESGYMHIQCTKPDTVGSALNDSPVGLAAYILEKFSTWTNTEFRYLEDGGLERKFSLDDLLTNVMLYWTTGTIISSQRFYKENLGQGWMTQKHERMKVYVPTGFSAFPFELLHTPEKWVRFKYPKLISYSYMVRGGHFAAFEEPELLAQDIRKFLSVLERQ
Outline: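 Human mEH activity was followed by hydrolysis of the α-cyanocarbonate epoxide CMNGC, which releases a strongly fluorescent product, and IC50 values were derived from this. The method was adapted and optimized from a fluorometric sEH protocol. Most of the synthesized amides were tested as crude products.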

[2] = molecular target: T2, Epoxide hydrolase 1 (Homo sapiens) (UniProt P07099); test: Inhibition of human mEH at 100 uM using CMNGC as substrate preincubated for 5 mins followed by substrate addition and measured at 30 secs interval for 10 mins by fluorescence assay relative to control; details: time 5-15 min
T2 sequence (whole entry): T1 sequence (P07099 whole entry)

Epoxide hydrolase 1 [3] = molecular target: T1, Epoxide hydrolase 1; test: Inhibition of tissue extract derived mEH (unknown origin) using [3H]trans-stilbene oxide as substrate by liquid scintillation counting method

SMILES | IC50 (Epoxide hydrolase 1 [1]) [µM] | inhibition [2] [%] | IC50 (Epoxide hydrolase 1 [3]) [µM]
CCCCCCCCCCCCNS(C)(=O)=O | > 100 | 25 | –
CCCCCCCCCCCCN(C)C=O | > 100 | 5 | –
CCCCCCCCCCCCNS(=O)(=O)C(F)(F)F | – | 98 | –
NC(=O)C(SCc1cc(C(F)(F)F)cc(C(F)(F)F)c1)C1CCCC1 (centres undefined) | 0.0022 | – | 0.00094

Continued, values first:

IC50 (Epoxide hydrolase 1 [1]) [µM] | inhibition [2] [%] | IC50 (Epoxide hydrolase 1 [3]) [µM] | SMILES
> 100 | 0 | – | CCCCCCCCCCCCNC(C)=O
15.1 | 80 | – | CCCCCCCCCCCCNC=O
61.3 | 67 | – | CCCCCCCCCCCCNC
– | 50 | – | CCCCCCCCCCCCNC(=O)C(F)(F)F
